# Assay results of several laboratories.
# Each line is one published result; the experiments were not run side by side.
# Cell line: THP-1
Compound,test,setting,IC50
Cn1c(-c2nnc(NC(=O)c3cc4c([nH]c5ccccc54)c(-c4ccc(F)cc4)n3)s2)cc2ccccc21,"cell growth or viability, MTT",72 h,32800 nM
CCC(NC(C)C)C(O)c1ccc(O)c(O)c1 (centres unmarked),"TNF-α release, inhibitor","17 h, LPS-stimulated",2070 nM
Cc1cnc(-c2ccc(-c3ccc(NC(=O)Nc4c(F)cc(F)cc4F)cc3F)c3c2C(=O)NC3)[nH]1,cell growth or viability,,3.88 nM
COc1cc(/C=C/C(=O)CC(=O)/C=C/c2ccc(O)c(OC)c2)ccc1O,"cell growth or viability, MTT",48 h,24 µg/mL
CCn1c(-c2nnc(NC(=O)c3cc4c([nH]c5ccccc54)c(-c4ccc(C)cc4)n3)s2)cc2ccccc21,"cell growth or viability, MTT",72 h,38900 nM
Cl.NCc1ccc(-c2nc(-c3ccc(Oc4ccc(C(F)(F)F)cc4)cc3)no2)cc1,"cell growth or viability, LDH",24 h,4.4 µg/mL
COc1cccc2c1C(=O)c1c(O)c3c(c(O)c1C2=O)C[C@@](O)(C(=O)CO)C[C@@H]3O[C@H]1C[C@H](N)[C@H](O)[C@H](C)O1,"cell growth or viability, MTT",72 h,3250 nM
Cc1ccc(S(=O)(=O)/C=C/C#N)cc1,"TNF-α release, inhibitor","17 h, LPS-stimulated",1220 nM
O=C(Nc1nnc(-c2cc3ccccc3[nH]2)s1)c1cc2c([nH]c3ccccc32)c(-c2ccccc2)n1,"cell growth or viability, MTT",72 h,3570 nM
Nc1nc(Nc2ccc3c(c2)CC[C@@H](N2CCCC2)CC3)nn1-c1cc2c(nn1)-c1ccccc1CCC2,"cell growth or viability, trypan blue",72 h,2540 nM
NCCc1c[nH]cn1,"TNF-α release, inhibitor, ELISA","17 h, LPS-stimulated",710 nM
O=C(/C=C/C=C/c1ccc2c(c1)OCO2)N1CCCCC1,"cell growth or viability, MTT",48 h,> 50 µg/mL
NC[C@H](O)c1ccc(O)c(O)c1,"TNF-α release, inhibitor","17 h, LPS-stimulated",100 nM
CCn1c(-c2nnc(NC(=O)c3cc4c([nH]c5ccccc54)c(-c4cc(OC)c(OC)c(OC)c4)n3)s2)cc2ccccc21,"cell growth or viability, MTT",72 h,40200 nM
C#CCSc1nc(Sc2nnnn2-c2ccccc2)c2nnn(Cc3ccc(OC)cc3)c2n1,"cell growth or viability, MTS",6 days,2520 nM
CNCC(O)c1ccc(O)c(O)c1 (racemic),"TNF-α release, inhibitor","17 h, LPS-stimulated",150 nM
CC(C)[C@H](N)C(=O)N1CCC[C@H]1B(O)O,"cell growth or viability, ATP luminescence",48 h,206 nM
CC(C)NC[C@@H](O)c1ccc(O)c(O)c1,"TNF-α release, inhibitor","17 h, LPS-stimulated",71 nM
COc1ccc(-c2nc(C(=O)Nc3nnc(-c4cc5ccccc5n4C)s3)cc3c2[nH]c2ccccc23)cc1,"cell growth or viability, MTT",72 h,14400 nM
CC[C@@H](C)[C@H](N)C(=O)N1Cc2ccccc2C1,"cell growth or viability, ATP luminescence",48 h,2500 nM
